Screening results as filed in PubChem.
TAAR1 agonist: human TAAR1 agonism; CHO RD-HGA16 TAAR1, Fluo-8 calcium fluorescence; vehicle wells 0%, saturating PEA agonist 100%; AID 624467; actives 0.99% (n = 360,000); activation, % at 3 µM;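 active = activation above the mean activation of all test compounds in the run plus 3 SD, cut at about 38% in these data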
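Assay system: CHO-derived RD-HGA16 cells with stable Gα16 and human TAAR1; timing: 17-24 h seeding, 75 min 37 °C dye, 30 min RT; read-out: % activation from peak over basal fluorescence ratio, DMSO-to-PEA scaled; measured by: kinetic Fluo-8 calcium fluorescence; benchmarks: low control DMSO, high control PEA (EC100); doses: 3 µM single concentration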
OXTR potentiate: potentiates the human oxytocin receptor response; AID 2445; CHO-OTR cells, Fluo-8 calcium fluorescence, potentiator mode; 0% = oxytocin EC15, 100% = EC100; activation, % at 3 µM; actives 0.061% (n = 320,000); P30559;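 active = activation above that plate's cutoff, the mean activation of tested compounds plus 3 SD, cut at about 6.6% in these data, passing the limit was not always enough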;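 note: 100% uses oxytocin at 75 nM as the full agonist control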
Target sequence (P30559 whole entry, looked up): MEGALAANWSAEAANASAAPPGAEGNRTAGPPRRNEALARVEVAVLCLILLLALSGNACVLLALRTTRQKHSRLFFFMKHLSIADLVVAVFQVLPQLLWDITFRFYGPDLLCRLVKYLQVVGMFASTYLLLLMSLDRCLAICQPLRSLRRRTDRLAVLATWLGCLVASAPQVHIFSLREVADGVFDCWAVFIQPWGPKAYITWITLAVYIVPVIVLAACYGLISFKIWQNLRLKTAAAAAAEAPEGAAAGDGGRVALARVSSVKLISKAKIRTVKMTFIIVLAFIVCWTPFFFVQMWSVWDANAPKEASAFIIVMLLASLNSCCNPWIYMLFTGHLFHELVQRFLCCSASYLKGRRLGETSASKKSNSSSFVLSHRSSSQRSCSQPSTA
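System: human OTR in CHO cells; Also added: sub-maximal oxytocin, roughly EC15; Timing: compound 6 min at room temperature before oxytocin, 100 s read; Technique: Fluo-8 intracellular calcium fluorescence, ex 470-495, em 515-575 nm; Controls: oxytocin EC15 low and EC100 high; Replication: singlicate.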
TAAR1 antag: human TAAR1 antagonism; Q96RJ0; CHO RD-HGA16 TAAR1, Fluo-8 calcium fluorescence, antagonist; inhibition, % at 3 µM; actives 1.5% (n = 360,000); AID 624466;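 active = inhibition above a per-plate cutoff, the mean inhibition of test compounds on that plate plus 3 SD, cut at about 49% in these data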;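 note: 0% = DMSO plus EC80 beta-PEA response and 100% = DMSO alone without agonist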
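test system = CHO RD-HGA16 cells bearing hTAAR1 | replication = singlicate | controls = DMSO-only wells and EC80 β-PEA-stimulated wells | reagent = EC80 β-phenethylamine stimulus | read-out basis = percent inhibition of PEA-evoked calcium signal, max/basal emission ratio | schedule = seeding 17-24 h prior, 75-min 37 °C, 30-min RT dye loading | signal = kinetic Fluo-8 calcium fluorescence measurement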
OXTR ag: agonists of human oxytocin receptor | P30559 | CHO-OTR cells, Fluo-8 calcium fluorescence; normalized: DMSO 0%, oxytocin 100% | activation, % at 3 µM | actives 0.32% (n = 320,000);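 active = activation above the mean of all tested compounds plus 3 SD, cutoff set per screening run, cut at about 20% in these data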;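 note: peak over basal fluorescence ratio from a 100 s FLIPR kinetic read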
V1R ag counter: counter-screen for oxytocin receptor agonists: human V1a receptor agonists; actives 0.25% (n = 320,000); CHO-V1R cells, Fluo-8 calcium fluorescence, agonist mode; 0% DMSO, 100% 3 nM vasopressin; activation, % at 3 µM; AID 2797; P37288;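 active = activation above the mean activation of all tested compounds plus 3 SD, per screening run, cut at about 20% in these data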;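 note: signal is peak over basal fluorescence ratio across a 100 second FLIPR read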
Target sequence (P37288 whole entry, looked up): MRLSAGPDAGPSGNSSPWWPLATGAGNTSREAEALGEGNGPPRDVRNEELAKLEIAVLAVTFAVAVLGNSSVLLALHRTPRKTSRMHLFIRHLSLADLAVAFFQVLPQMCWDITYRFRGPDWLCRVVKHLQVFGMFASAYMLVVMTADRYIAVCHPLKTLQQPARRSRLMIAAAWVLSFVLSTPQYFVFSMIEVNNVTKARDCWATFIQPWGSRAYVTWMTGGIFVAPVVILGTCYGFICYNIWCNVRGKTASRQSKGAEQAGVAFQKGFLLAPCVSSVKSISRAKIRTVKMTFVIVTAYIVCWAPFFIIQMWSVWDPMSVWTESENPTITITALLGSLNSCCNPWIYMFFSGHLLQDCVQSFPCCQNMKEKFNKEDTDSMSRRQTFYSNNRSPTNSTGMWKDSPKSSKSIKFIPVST
V1aR agonist cf: human V1a receptor agonism, confirmation; activation, % at 3 µM; CHO-V1R cells, Fluo-8 calcium fluorescence, agonist; AID 434964; shares compounds with V1R ag counter; actives 20% (n = 180);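 active = average activation exceeds primary screen hit cutoff, cut at about 21% in these data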;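 note: peak over basal fluorescence ratio during a 100 s FLIPR read; 0% = DMSO only wells and 100% = 3 nM vasopressin wells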
OXTR ag counter: OXTR agonism, counter-screen for V1R agonists; actives 10% (n = 180); CHO-OTR cells, Fluo-8 calcium fluorescence, agonist; activation, % at 3 µM; shares compounds with V1R ag counter;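 active = mean activation over three repeats above the cutoff from the earlier oxytocin receptor agonist screen, cut at about 20% in these data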;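 note: peak over minimum fluorescence ratio within a 100 second FLIPR read; 0% = DMSO only wells and 100% = oxytocin high control wells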
TAAR1 nonsel count: nonselective antagonism, TAAR1 counter-screen; actives 77% (n = 2,400); counterscreen cell line, calcium fluorescence, antagonist mode; shares compounds with TAAR1 antag; inhibition, % at 3 µM; in the data active = inhibition above about 22%;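 note: CHO-Ga16 host cells stimulated with ATP at an EC80 level; 0% = agonist EC80 plus vehicle and 100% = vehicle without agonist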
TAAR1 antag conf: human TAAR1 antagonism, confirmed | AID 651785 | shares compounds with TAAR1 antag | actives 40% (n = 2,400) | TAAR1-expressing cells, fluorescence antagonist read-out | inhibition, % at 3 µM; in the data active = inhibition above about 49%;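 note: CHO-Ga16 host cells challenged with agonist PEA near its EC80; 0% = agonist at EC80 plus vehicle and 100% = vehicle with no agonist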
Ga16 ag counter-1: counter-screen for TAAR1 antagonists: nonselective Ga16 agonists; actives 18% (n = 2,400); shares compounds with TAAR1 antag; AID 651953; activation, % at 3 µM; Ga16-expressing cells, calcium fluorescence, agonist counterscreen; in the data active = activation above about 12%;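 note: 0% = vehicle wells and 100% = saturating stimulus response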
TAAR1 ag count: counter-screen for human TAAR1 antagonists: TAAR1 agonists | actives 2% (n = 2,400) | activation, % at 3 µM | shares compounds with TAAR1 antag | hTAAR1 cell line, fluorescence activation, agonist mode; in the data active = activation above about 37%;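 note: CHO cells stably expressing TAAR1 with calcium dye readout; 0% = DMSO vehicle and 100% = full agonist response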
TAAR1 ag conf: confirmation of human TAAR1 agonists; actives 82% (n = 2,400); CHO RD-HGA16 TAAR1, Fluo-8 calcium fluorescence; scaled: DMSO 0%, maximal phenethylamine 100%; shares compounds with TAAR1 agonist; activation, % at 3 µM;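 active = activation above a cutoff set at the run's mean compound activation plus 3 SD, cut at about 39% in these data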
Ga16 ag counter-2: nonselective agonist in parental cells, TAAR1 agonist counter-screen; shares compounds with TAAR1 agonist; CHO-Ga16 parental, Fluo-8 calcium fluorescence; normalized to maximal ATP response, DMSO zero; activation, % at 3 µM; actives 50% (n = 2,400);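 active = activation above the run cutoff, the mean activation over all tested wells plus 3 SD, cut at about 12% in these data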;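 note: 0% = DMSO wells and 100% = maximal ATP response on the peak over basal ratio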
TAAR1 desensitize: human TAAR1 agonist that also desensitizes the receptor; AID 651951; actives 46% (n = 2,400); shares compounds with TAAR1 agonist; inhibition, % at 3 µM; CHO RD-HGA16 hTAAR1, Fluo-8 calcium, beta-PEA response inhibition;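 active = inhibition above the run cutoff, the mean inhibition of all test compounds plus 3 SD, cut at about 49% in these data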;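 note: beta-PEA stimulus applied at its EC80; loss of beta-PEA calcium signal after compound pretreatment read as receptor desensitization; 0% = DMSO with beta-PEA at EC80 and 100% = DMSO alone without agonist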
Ga16 antag count: nonselective Ga16 antagonism, counter-screen. shares compounds with TAAR1 agonist. CHO-Ga16 ATP-induced calcium, Fluo-8 fluorescence. inhibition, % at 3 µM. actives 39% (n = 2,400);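 active = inhibition above the plate's mean compound inhibition plus 3 SD, computed per plate, cut at about 22% in these data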;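 note: 0% = EC80 ATP with DMSO and 100% = DMSO wells without ATP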
Starred values were filed as active, the others as inactive; · = no result shown. Hits are enriched below; roughly 2.3% of the tested compounds scored in any of these assays.

SMILES | TAAR1 agonist | OXTR potentiate | TAAR1 antag | OXTR ag | V1R ag counter | TAAR1 nonsel count | TAAR1 antag conf | Ga16 ag counter-1 | TAAR1 ag count | others
CCOc1ccc(NC2=NCC(=O)N2CCc2ccccc2)cc1 | 70* | -23 | 44 | 14 | 20* | · | · | · | · | V1aR agonist cf=4;OXTR ag counter=-1;TAAR1 ag conf=81*;Ga16 ag counter-2=42*;TAAR1 desensitize=82*;Ga16 antag count=52*
CCCCc1c(-c2cccc(Cl)c2)ncn1CCc1ccccc1OC | 11 | · | 33 | · | · | · | · | · | ·
CC(=O)Nc1ccc(S(=O)(=O)N(C)CC(=O)OCC(=O)c2cc(C)n(-c3ccc4c(c3)OCO4)c2C)cc1 | 11 | -6 | 56* | 0 | 0 | 23* | 36 | 7 | 6
COc1ccc(CCn2c(C3CCCCC3)nc3c(c(=O)c4ccccc4n3C)c2=O)cc1 | 111* | -19 | 96* | 10 | 28* | · | · | · | · | V1aR agonist cf=11;OXTR ag counter=15;TAAR1 ag conf=65*;Ga16 ag counter-2=61*;TAAR1 desensitize=78*;Ga16 antag count=64*
COc1ccccc1N1CCN(C(=O)CCc2nnc3ccc(N4CCC(C)CC4)nn23)CC1 | 7 | -15 | 53* | -3 | -2 | 22* | 43 | 8 | 10
Cc1ccc(C)c(Nc2c([N+](=O)[O-])ccc3nonc23)c1 | 72* | -8 | -4 | 11 | 22* | · | · | · | · | V1aR agonist cf=18;OXTR ag counter=5;TAAR1 ag conf=66*;Ga16 ag counter-2=40*;TAAR1 desensitize=-8;Ga16 antag count=-12
C[C@H](CO)N1C[C@H](C)[C@H](CN(C)C(=O)NC2CCCCC2)OCc2cnnn2CCCC1=O | 5 | · | -25 | · | · | · | · | · | ·
CC(C)CCNC(=O)NC(=O)COC(=O)/C=C/c1cc(Br)ccc1F | · | -4 | · | -1 | -1 | · | · | · | ·
COc1ccc(CN2C(=O)C(C)Nc3ncnc(N4CCN(c5ccccc5)CC4)c32)cc1 (stereo not drawn) | 14 | -5 | 1 | 2 | 3 | · | · | · | ·
O=C(/C=C/c1ccc(F)cc1)NC(=S)NNC(=O)[C@H]1C[C@@H]1c1ccccc1 | 132* | -7 | 82* | 8 | 26* | · | · | · | · | V1aR agonist cf=19;OXTR ag counter=16;TAAR1 ag conf=88*;Ga16 ag counter-2=99*;TAAR1 desensitize=72*;Ga16 antag count=66*
CCOC(=O)[C@@H]1CSCCS(=O)(=O)N1C(=O)[C@H](C)NC(=O)OC(C)(C)C | 5 | · | 2 | · | · | · | · | · | ·
Cc1ccc(CNC(=O)c2ccccc2SCC(=O)NCC2CCCCC2)cc1 | 12 | -3 | 63* | -2 | 0 | 26* | 45 | 9 | 7
NS(=O)(=O)c1ccc(Nc2nc(-c3ccc4ccccc4c3)cs2)cc1 | 0 | -10 | 2 | 3 | 0 | · | · | · | ·
O=S(=O)(Cc1ccccc1)Nc1ccccc1 | 0 | -17 | -2 | 1 | 0 | · | · | · | ·
C=CCn1cnc2c(c1=O)c1nc3ccccc3nc1n2/N=C/c1cc(OC)c(OC)c(OC)c1 | 9 | 0 | 7 | 0 | 0 | · | · | · | ·
N=c1sccn1CC(=O)N1N=C(c2ccc(Cl)cc2)CC1c1ccco1 (stereo not drawn) | 11 | -1 | 53* | 1 | 0 | 4 | 21 | 13* | 12
COc1cccc(-c2csc(N3CCN(C(=O)Nc4ccc(F)cc4)CC3)n2)c1 | 11 | -18 | 79* | 4 | 5 | 55* | 64* | 11 | 6
Oc1ccccc1N=N/C(=N/Nc1ccccc1O)c1ccccc1 | 1 | 3 | -2 | 0 | 0 | · | · | · | ·
CC(C)c1[nH]nc2c1C(c1ccccc1)NC2=O (stereo not drawn) | 3 | · | -4 | · | · | · | · | · | ·
O=C(CCc1nc2ccccc2c(=O)[nH]1)N1CCN(S(=O)(=O)c2ccc(Cl)c(C(F)(F)F)c2)CC1 | 17 | -1 | 62* | -1 | -1 | 39* | 50* | 16* | 14
COC(=O)c1cc(=O)nc(NN=C(C)C)s1 | 0 | · | -3 | · | · | · | · | · | ·
Cc1ccc(-c2c(C(=O)N/N=C/c3ccco3)nnn2-c2nonc2N)cc1 | 88* | -10 | -1 | 9 | 28* | · | · | · | · | V1aR agonist cf=8;OXTR ag counter=11;TAAR1 ag conf=111*;Ga16 ag counter-2=79*;TAAR1 desensitize=23;Ga16 antag count=7
CCCNS(=O)(=O)c1ccc(Oc2ncc(C(F)(F)F)cc2Cl)cc1 | 53* | -23 | 39 | 17 | 23* | · | · | · | · | V1aR agonist cf=14;OXTR ag counter=16;TAAR1 ag conf=40*;Ga16 ag counter-2=23*;TAAR1 desensitize=29;Ga16 antag count=17
CCCN(CCC)Cc1cc(=O)oc2ccccc12 | 2 | · | 16 | · | · | · | · | · | ·
CC(C)CNc1cccc2c1S(=O)(=O)N[C@@H](Cc1ccccc1)CO2 | -1 | · | -9 | · | · | · | · | · | ·
COc1ccc(NC(=O)CCc2nnc3ccc(N4CCN(c5cccc(OC)c5)CC4)nn23)cc1 | 9 | -12 | 63* | 4 | 0 | 23* | 39 | 9 | 14
COc1cccc(NC(=O)CSC2=NN3CCCC(=O)N=C3S2)c1 | 3 | -12 | 104* | 4 | 9 | 2 | 6 | 5 | 5
Cn1c2ccccc2c(=O)c2c(=O)n(C3CCCCC3)c(-c3cccs3)nc21 | 54* | -7 | 8 | 19 | 21* | · | · | · | · | V1aR agonist cf=51*;OXTR ag counter=33*;TAAR1 ag conf=104*;Ga16 ag counter-2=75*;TAAR1 desensitize=61*;Ga16 antag count=22*
COc1nc(NC(C)(C)C)nc(Oc2ccc(=O)n(-c3ccccc3)n2)n1 | 18 | 2 | 5 | 0 | -1 | · | · | · | ·
COc1cc2c(NCCCCCCO[N+](=O)[O-])ncnc2c(OC)c1OC | 2 | · | -15 | · | · | · | · | · | ·
